An excerpt weighted towards active compounds, which were near 2.6% of everything screened.
Platelet DG rel = modulates dense granule release in human platelets; human platelet-rich plasma, SFLLRN dense granule ATP release, luminescence; inhibition, %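 (compounds screened at 7.5 µM in platelet-rich plasma)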; actives 0.22% (n = 300,000);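 active means mean replicate score, as percent of positive control, at or above 50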
SENP6 inh = SENP6 protease inhibition; Q9GZR1; Recombinant SENP6 catalytic domain, aminoluciferin luminescence; inhibition, % at 10 µM; actives 1.8% (n = 330,000);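 active means inhibition above about 50% at the single tested dose, limit read from the data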;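 further: plate controls were DMSO wells with enzyme for no effect and DMSO wells lacking enzyme for full effect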
SENP8 block-1 = blocks the human protease SENP8 | AID 2540 | inhibition, % at 10 µM | actives 1.2% (n = 330,000) | purified SENP8, Z-RLRGG-aminoluciferin cleavage, luminescence | Q96LD8; in the data active means inhibition above about 50%
SENP8 block-2 = SENP8 (human) protease inhibition | actives 0.64% (n = 360,000) | AID 602440 | Q96LD8 | recombinant SENP8, Nedd8 substrate fluorescence | inhibition, % at 20 µM; in the data active means inhibition mostly above about 40%, no sharp cut-off; inactive means mostly below about 27%
SENP1 FRET inh = inhibitors of human SENP1 SUMO protease catalytic domain. Q9P0U3. recombinant SENP1 catalytic domain, CyPet-SUMO1-YPet FRET cleavage. inhibition, % at 10 µM. actives 0.21% (n = 360,000);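 active means inhibition at least 30% at 10 µM, raw YFP signal under a set limit, fluorescence ratio 0.5 to 1.5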;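 further: 0% = enzyme with DMSO and 100% = no enzyme wells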
Target sequence (Q9P0U3 419-644 limits assumed): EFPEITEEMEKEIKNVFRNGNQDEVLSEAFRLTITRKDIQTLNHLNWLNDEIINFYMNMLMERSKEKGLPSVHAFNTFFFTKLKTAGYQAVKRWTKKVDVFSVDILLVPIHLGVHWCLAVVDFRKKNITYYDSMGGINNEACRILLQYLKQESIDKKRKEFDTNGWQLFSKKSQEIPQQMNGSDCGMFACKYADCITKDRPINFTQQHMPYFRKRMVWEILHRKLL
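Assay system: hSENP1 catalytic domain, recombinant. Amount: SENP1 enzyme, 20 pM final. Schedule: 50 min reaction, RT, dark. Technique: FRET, CFP and YFP emission. Control set: no-enzyme wells low, DMSO-plus-enzyme wells high control.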
SENP7 inh = SENP7 protease inhibition. inhibition, % at 5 µM. Q9BQF6. AID 434973. actives 1.5% (n = 330,000). recombinant SENP7, Z-RLRGG-aminoluciferin luminescence, 40 min;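 active means inhibition above about 50% at the single test dose, limit read from the data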;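 further: plate controls were DMSO with enzyme for no effect and no enzyme buffer wells for full effect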
Target sequence (Q9BQF6 706-1050 limits assumed): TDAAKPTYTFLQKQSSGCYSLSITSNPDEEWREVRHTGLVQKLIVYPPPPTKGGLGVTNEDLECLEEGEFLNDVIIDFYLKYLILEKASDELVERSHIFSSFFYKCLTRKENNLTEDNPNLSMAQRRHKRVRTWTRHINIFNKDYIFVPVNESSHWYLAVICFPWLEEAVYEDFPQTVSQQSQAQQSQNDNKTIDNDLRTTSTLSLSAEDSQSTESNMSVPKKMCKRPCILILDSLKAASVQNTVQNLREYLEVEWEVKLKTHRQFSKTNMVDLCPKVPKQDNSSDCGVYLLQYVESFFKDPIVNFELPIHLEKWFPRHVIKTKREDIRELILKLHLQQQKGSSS
SENP8 conf = human SENP8 inhibition, confirmed. shares compounds with SENP7 inh. Recombinant SENP8, Z-RLRGG-aminoluciferin luminescence, 60 min. inhibition, % at 12.5 µM. actives 40% (n = 6,200);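 active means mean inhibition across replicates above about 50%, limit read from the data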
SENP6 confirm = human SENP6 inhibition, confirmed | shares compounds with SENP7 inh | recombinant SENP6, Z-RLRGG-aminoluciferin luminescence | inhibition, % at 12.5 µM | actives 58% (n = 6,200) | AID 488915
SENP7 confirm = confirmation of human SENP7 protease inhibitors; shares compounds with SENP7 inh; recombinant SENP7, Z-RLRGG-aminoluciferin luminescence, 40 min; inhibition, % at 12.5 µM; actives 69% (n = 6,200); AID 488917
Casp3 SENP sel = inhibits human caspase-3 in SENP selectivity test. shares compounds with SENP7 inh. purified caspase-3, Z-DEVD-aminoluciferin luminescence, 60 min. inhibition, % at 12.5 µM. actives 60% (n = 6,200). AID 488918;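 active means mean inhibition above about 50%, limit read from the data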;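 further: plate controls were enzyme with DMSO for no effect and wells without caspase-3 for full effect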
SENP luc ctr = counter-screen for SENP inhibitors: luminescence interference; Pre-incubated SENP8/Z-RLRGG-aminoluciferin, luciferase luminescence interference; actives 39% (n = 6,200); shares compounds with SENP7 inh; inhibition, % at 12.5 µM;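 active means mean inhibition above about 50% when retested at one dose, limit read from the data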;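 further: plate controls were DMSO wells with completed reaction for no effect and substrate without enzyme for full effect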
The depositor's hits bear a star; i = inactive; x = no result shown.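 How the source made its calls, unless noted: active means mean inhibition above about 50% in the one-dose retest (limit read from the data); inactive means the rest.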

SMILES	Platelet DG rel	SENP6 inh	SENP8 block-1	SENP8 block-2	SENP1 FRET inh	SENP7 inh	SENP8 conf	SENP6 confirm	SENP7 confirm	Casp3 SENP sel	SENP luc ctr
Cc1cc(C)cc(NC(=O)CN(C)CC(=O)N(CC(C)C)c2c(N)n(CC(C)C)c(=O)[nH]c2=O)c1	x	-5	-3	10	-3	-1	x	x	x	x	x
NNc1nc2c(-c3ccc(F)cc3)nnn2c2ccccc12	24	97*	92*	-440	-31	92*	22	81*	71*	78*	31
COc1cccc(CN2CCN(C(=O)c3oc4c(F)cccc4c3C)CC2=O)c1	-9	87*	7	1	-1	10	-20	-17	-5	-9	-6
CC(C)(C)c1ccc(/C=C2\SC(=O)N(CCNC(=O)c3cccc(S(=O)(=O)N4CCOCC4)c3)C2=O)cc1	12	91*	82*	0	3	90*	39	59*	74*	55*	3
O=C(OCc1ccc(COC(=O)c2cccnc2Cl)cc1)c1cccnc1Cl	-2	-8	-22	1	3	-4	x	x	x	x	x
COC(=O)c1cnc(SCc2ccc(Cl)cc2)n1C	2	0	-12	5	-3	-9	x	x	x	x	x
COc1ccc(CCN(C)C(=O)c2c(C)noc2C)cc1OC	x	-3	-5	5	-2	1	x	x	x	x	x
COC(=O)[C@]1(Cc2ccccc2)N[C@H](CN(C)C(=O)Nc2ccc(C(F)(F)F)cc2)[C@@H]2C(=O)N(C)C(=O)[C@@H]21	x	-47	-4	6	-1	-8	x	x	x	x	x
COc1ccc(-n2cc3ccc([N+](=O)[O-])cc3n2)cc1	8	78*	78*	9	3	87*	47	51*	72*	59*	31
O=C1/C(=C\c2cccs2)Sc2ccc3ccccc3c21	14	92*	88*	10	4	98*	9	50*	80*	78*	2
CC(=O)N(/N=C1\Sc2ccccc2C1=O)c1ccc(C)cc1C	24	87*	83*	-53	-10	70*	6	65*	38	15	-1
Cc1ccc(SC2=C(Sc3ccc(C)cc3)C(=O)c3ccccc3C2=O)cc1	-2	62*	40	-93	-9	12	10	11	16	11	5
C/C(=N\NC(=O)c1cc2ccccc2cc1O)c1cccs1	6	93*	86*	-45	25	89*	12	94*	101*	96*	34
Cc1cccnc1Nc1nc(-c2ccc(O)cc2O)cs1	-1	69*	56*	11	-1	27	81*	81*	92*	25	45
Cc1ccc(NC(=O)c2ccccn2)c(Br)c1	11	82*	72*	10	1	73*	66*	83*	79*	64*	34
Cc1nc(-c2ccc(F)cc2)c(CC(=O)N(C)CC(=O)Nc2ccc(Cl)c(C(F)(F)F)c2)s1	x	x	x	4	1	x	x	x	x	x	x
O=C(N/N=C/C(Br)=C\c1ccccc1)c1cccs1	11	63*	52*	9	0	30	18	49	77*	30	7
CCOC(=O)N1CCN(Cc2cc(=O)oc3ccc(Cl)cc23)CC1	-9	4	2	1	-4	0	x	x	x	x	x
O=C(O)c1ccc(-c2nc3ccccc3s2)o1	9	91*	77*	-363	-5	78*	87*	84*	92*	61*	82*
c1ccc2c(c1)Cc1cc3ccccc3nc1-2	11	98*	92*	1	-3	95*	9	95*	100*	92*	36
C/C(=N/OC(=O)c1ccc(C)cc1)c1cccs1	59*	97*	98*	18	6	100*	98*	99*	102*	97*	97*
CC(=N\NC(=O)c1ccc([N+](=O)[O-])cc1)/C(=N/O)C(=O)Nc1ccccc1	9	-9	4	11	3	0	x	x	x	x	x
Cc1ccc(S(=O)(=O)NCC(=O)OC(C)C(=O)NC2CCCCC2C)cc1C (stereo unspecified)	x	4	-1	8	0	-4	x	x	x	x	x
Cc1ccc(C)c(NC(=S)c2ccc3ccccc3n2)c1	7	45	14	12	-2	39	x	x	x	x	x
O=C1NCCCC1C(=O)N/N=C/c1ccc([N+](=O)[O-])cc1 (stereo unspecified)	-2	-1	-4	13	3	-1	x	x	x	x	x
SMILES	Platelet DG rel	SENP6 inh	SENP8 block-1	SENP8 block-2	SENP1 FRET inh	SENP7 inh	SENP8 conf	SENP6 confirm	SENP7 confirm	Casp3 SENP sel	SENP luc ctr
COc1cccc(-c2nc3ccc(O)cc3c(=O)o2)c1	52*	89*	74*	-36	-8	87*	-6	81*	96*	80*	87*
CCN1C(=O)[C@H]2[C@@H](c3ccc(OC)cc3)N[C@]3(CCCN(Cc4ccc(OC)cc4)C3=O)[C@H]2C1=O	x	x	x	0	1	x	x	x	x	x	x
CCCOc1cccc(C(=O)Nc2ccc3c(c2)OCCO3)c1	3	77*	53*	24	-1	66*	69*	67*	86*	59*	55*
COc1cccc(C(=O)OCC(=O)NC(C)CCc2ccccc2)c1O (stereo unspecified)	18	-25	-9	4	2	-3	x	x	x	x	x
Cc1ccc(C(=O)Nc2scc(-c3ccccc3)c2C(=O)O)cc1	-8	94*	93*	-153	-2	70*	7	97*	102*	95*	95*
COC(=O)c1ccnc(SCC(=O)c2ccccc2)c1	3	74*	53*	2	0	70*	60*	55*	82*	74*	64*
CC(C)c1ccc(C(=O)Nc2cccnc2)cc1	-2	73*	36	28	3	71*	62*	58*	88*	79*	32
CN(C)c1ccc(C(=O)c2ccc(O)cc2O)cc1	9	67*	49	31	1	42	54*	51*	83*	46	60*
COc1ccccc1/C=C/C(=O)OCCN1C(=O)c2ccccc2C1=O	x	7	-2	-33	3	-5	x	x	x	x	x
Cc1cccc(-c2nc(CS(=O)CC(=O)N3CC(C)CC(C)C3)c(C)o2)c1 (stereo unspecified)	0	-3	-7	12	2	17	x	x	x	x	x
O=C(O)c1ccc(COc2ccccc2[N+](=O)[O-])o1	1	57*	15	15	1	30	46	35	71*	11	50*
